Data set [1] deals with Schistosoma mansoni. Nature of the data set: Antischistosomal activity against Schistosoma mansoni Puerto Rican infected mouse assessed as infected mouse at 400 mg/kg/day, through gavage for 10 days. Format: functional.
Data set [2] deals with Schistosoma mansoni. Nature of the data set: Antischistosomal activity against Schistosoma mansoni Puerto Rican infected mouse assessed as infected mouse at 329 mg/kg/day, through diet for 14 days. Format: functional. The procedure, abridged: (§1)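 Mice carrying a Puerto Rican strain of S. mansoni received drug mixed into a powdered diet for 14 days, with dose expressed as mg/kg per day. The read-out was the reduction in live schistosomes in the infected mice.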

Data set [3] concerns Schistosoma mansoni. Nature of the data set: Antischistosomal activity against Schistosoma mansoni Puerto Rican infected mouse assessed as reduction in live schistosomes at 400 mg/kg/day, through gavage for 10 days. Format: functional. The settings on record: po, 240 h.
Data set [4] has as its system Schistosoma mansoni. Briefly: Antischistosomal activity against Schistosoma mansoni Puerto Rican infected mouse assessed as reduction in live schistosomes at 329 mg/kg/day, through diet for 14 days. Format: functional. The settings on record: 336 h. The procedure, abridged: as §1
For data set [5], the system named is Schistosoma mansoni. Nature of the data set: Antischistosomal activity against Schistosoma mansoni Puerto Rican infected mouse assessed as reduction in live schistosomes at 347 mg/kg/day, through diet for 14 days. Format: functional. The settings on record: 336 h. In short, it runs like this:
as §1

In data set [6] the test system is Schistosoma mansoni. Briefly: Antischistosomal activity against Schistosoma mansoni Puerto Rican infected mouse assessed as infected mouse at 347 mg/kg/day, through diet for 14 days. Format: functional. The procedure, abridged:
as §1

Data set [7] concerns Schistosoma mansoni. Nature of the data set: Antischistosomal activity against Schistosoma mansoni Puerto Rican infected mouse assessed as infected mouse at 78 mg/kg/day, through diet for 14 days. Format: functional. In short, it runs like this: as §1
Data set [8] is described as follows: Toxicity in mouse po dosed through diet for 14 days. Format: organism-based. As to conditions: in vivo. In short, it runs like this: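 Mice infected with a Puerto Rican strain of *Schistosoma mansoni*; drug mixed into a powdered diet and fed orally for 14 days; doses expressed as mg/kg per day.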
In data set [9] the test system is Schistosoma mansoni. Briefly: Antischistosomal activity against Schistosoma mansoni Puerto Rican infected mouse assessed as reduction in live schistosomes at 78 mg/kg/day, through diet for 14 days. Format: functional. As to conditions: 336 h. The procedure, abridged:
as §1

Data set [10] concerns Schistosoma mansoni. Briefly: Antischistosomal activity against Schistosoma mansoni Puerto Rican infected mouse assessed as infected mouse at 288 mg/kg/day, through diet for 14 days. Format: functional. In short, it runs like this: as §1
In data set [11] the test system is Schistosoma mansoni. Nature of the data set: Antischistosomal activity against Schistosoma mansoni Puerto Rican infected mouse assessed as reduction in live schistosomes at 288 mg/kg/day, through diet for 14 days. Format: functional. The settings on record: 336 h. The procedure, abridged:
as §1

For data set [12], the system named is Schistosoma mansoni. Nature of the data set: Antischistosomal activity against Schistosoma mansoni Puerto Rican infected mouse assessed as infected mouse at 249 mg/kg/day, through diet for 14 days. Format: functional. In short, it runs like this:
as §1

Data set [13] has as its system Schistosoma mansoni. Nature of the data set: Antischistosomal activity against Schistosoma mansoni Puerto Rican infected mouse assessed as reduction in live schistosomes at 249 mg/kg/day, through diet for 14 days. Format: functional. As to conditions: 336 h. In short, it runs like this:
as §1

Data set [14] relates to Schistosoma mansoni. Nature of the data set: Antischistosomal activity against Schistosoma mansoni Puerto Rican infected mouse assessed as reduction in live schistosomes at 298 mg/kg/day, through diet for 14 days. Format: functional. As to conditions: 336 h. The procedure, abridged:
as §1

Data set [15] has as its system Schistosoma mansoni. Nature of the data set: Antischistosomal activity against Schistosoma mansoni Puerto Rican infected mouse assessed as infected mouse at 298 mg/kg/day, through diet for 14 days. Format: functional. The procedure, abridged:
as §1

Data set [16] concerns Schistosoma mansoni. Nature of the data set: Antischistosomal activity against Schistosoma mansoni infected rhesus monkey assessed as removal of all worms at 200 mg/kg/day, through gavage for 5 to 10 days. Format: functional, organism-based. The procedure, abridged: (§2)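 S. mansoni-infected rhesus monkeys were dosed daily by gavage. Assessment was by egg output over time (temporary suppression) and by the number of live and dead worms remaining in the treated animal.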

Data set [17] concerns Schistosoma mansoni. Briefly: Antischistosomal activity against Schistosoma mansoni infected rhesus monkey assessed as temporary egg suppression at 200 mg/kg/day, through gavage for 10 days. Format: functional, organism-based. In short, it runs like this: as §2
For data set [18], the system named is Schistosoma mansoni. Briefly: Antischistosomal activity against Schistosoma mansoni Puerto Rican infected mouse assessed as reduction in live schistosomes at 302 mg/kg/day, through diet for 14 days. Format: functional. As to conditions: 336 h. In short, it runs like this:
as §1

Data set [19] deals with Schistosoma mansoni. Nature of the data set: Antischistosomal activity against Schistosoma mansoni Puerto Rican infected mouse assessed as infected mouse at 302 mg/kg/day, through diet for 14 days. Format: functional. In short, it runs like this:
as §1

In data set [20] the test system is Schistosoma mansoni. Briefly: Antischistosomal activity against Schistosoma mansoni Puerto Rican infected mouse assessed as reduction in live schistosomes at 349 mg/kg/day, through diet for 14 days. As to conditions: 336 h. Format: functional. In short, it runs like this: as §1
Data set [21] deals with Schistosoma mansoni. Briefly: Antischistosomal activity against Schistosoma mansoni Puerto Rican infected mouse assessed as infected mouse at 349 mg/kg/day, through diet for 14 days. Format: functional. The procedure, abridged: as §1
Data set [22] deals with Schistosoma mansoni. Nature of the data set: Antischistosomal activity against Schistosoma mansoni Puerto Rican infected mouse assessed as reduction in live schistosomes at 376 mg/kg/day, through diet for 14 days. Format: functional. The settings on record: 336 h. In short, it runs like this:
as §1

For data set [23], the system named is Schistosoma mansoni. Nature of the data set: Antischistosomal activity against Schistosoma mansoni Puerto Rican infected mouse assessed as infected mouse at 376 mg/kg/day, through diet for 14 days. Format: functional. The procedure, abridged: as §1

Active and inactive are the calls of the source. The calls are words filed in the database; no cut-off is given here.

On to `O=C1NC(=O)C(c2cc(Cl)c(Cl)cc2Cl)N1` (stereo not given) [listing 1 of 2 here], for which the Activity in data set [1] was found to be 100%; in data set [2], 67%. For the same compound, the inhibition in vivo at 400 mg/kg/day in data set [3] came to 0%. The inhibition in vivo at 329 mg/kg/day in [4] came out at 80%.
As for `O=C1NC(=O)C(c2c(Cl)cccc2Cl)N1` (stereo not given), the inhibition in vivo at 347 mg/kg/day in data set [5] turned out to be 2%. Also, the Activity in data set [6] came to 100%.
As to `CN(C)CCCN1C(=O)NC(c2cc(Cl)c(Cl)cc2Cl)C1=O` (stereo not given), the Activity in data set [7] amounted to 100%. The MTD at 336 h in data set [8] stood at 78 mg/kg. Moreover, the inhibition in vivo at 78 mg/kg/day in [9] is 0%.
Regarding `C[N+](C)(C)CCCN1C(=O)NC(c2cc(Cl)c(Cl)cc2Cl)C1=O.[I-]` (stereo not given), the Activity in data set [10] amounted to 100%. Moreover, the inhibition in vivo at 288 mg/kg/day in data set [11] turned out to be 13%.
In the case of `O=C1NCCN1c1ncc([N+](=O)[O-])s1` [NIRIDAZOLE], in data set [12], the Activity worked out at 17%. In addition, the inhibition in vivo at 249 mg/kg/day in data set [13] is 99%.
`CC1(c2cccc([N+](=O)[O-])c2)NC(=O)NC1=O` (stereo not given): in data set [14], the inhibition in vivo at 298 mg/kg/day stood at 0%. Moreover, the Activity in data set [15] amounted to 100%.
Regarding `O=C1NC(=O)C(c2cc(Cl)c(Cl)cc2Cl)N1` (stereo not given) [listing 2 of 2 here], in [16], the inhibition entry is “Active”. Moreover, the inhibition entry in [17] is “Dose-dependent effect”.
`O=C1NC(=O)C(c2ccc(Cl)cc2Cl)N1` (stereo not given): the inhibition in vivo at 302 mg/kg/day in data set [18] turned out to be 36%. For the same compound, the Activity in data set [19] worked out at 100%.
As for `O=C1NC(=O)C(c2ccc(Cl)c(Cl)c2)N1` (stereo not given), the Activity in data set [2] is on record as 100%. In [4], the inhibition in vivo at 329 mg/kg/day came to 0%.
Take `Cc1cc(Cl)c(Cl)cc1C1(C)NC(=O)NC1=O` (stereo not given): the inhibition in vivo at 349 mg/kg/day in data set [20] amounted to 48%. For the same compound, in data set [21], the Activity came to 100%.
`CC1(c2ccc(Cl)c(Cl)c2)NC(=O)NC1=O` (stereo not given): the inhibition in vivo at 376 mg/kg/day in [22] was determined as 38%. The Activity in [23] is 100%.

As usually defined, the inhibition in vivo is how much of the control response was suppressed.

The values are drawn from ChEMBL document CHEMBL3244429, “Antischistosomal effects of 5-(2,4,5-trichlorophenyl)hydantoin and related compounds” (J Med Chem, 1977).
